Experimental data from ChEMBL document CHEMBL1127697, “New N alpha-guanidinobenzoyl derivatives of hirudin-54-65 containing stabilized carboxyl or phosphoryl groups on the side chain of phenylalanine-63” (1994).
Residues, ends and D or L forms follow the SMILES beside them.

Tests used:
Format in all cases: functional
[1] = organism: Rattus norvegicus; experiment: Concentration that doubles thrombin time (inhibition of fibrin clot) in rats
Summary of the method: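 Plasma was incubated 2 min at 37 °C with inhibitor or vehicle, then thrombin (1.5 NIH/mL) was added and clotting time read on a coagulometer. Value is the µM concentration that doubles thrombin time relative to the no-inhibitor control.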

[2] = system: Rattus norvegicus; experiment: Activated partial thromboplastin time at 3 min following intravenous administration in rats at a dose 8 mg/kg
Summary of the method: (§1)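 Sprague-Dawley rats (300–400 g) anesthetized with pentobarbital sodium (60 mg/kg ip). Peptide (1 mL) given iv via cannulated jugular vein. Carotid blood (1.5 mL) drawn 30 min before and at 1.5–60 min after dosing, then centrifuged 15 min at 3000g to platelet-poor plasma. APTT read on a coagulometer: plasma mixed with thromboplastin at 37 °C. Expressed as % of untreated animals; n = 4–6 independent experiments.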

[3] = system: Rattus norvegicus; experiment: Activated partial thromboplastin time at 30 min following intravenous administration in rats at a dose 8 mg/kg; summary of the method: as §1
[4] = system: Rattus norvegicus; experiment: Activated partial thromboplastin time at 15 min following intravenous administration in rats at a dose 8 mg/kg; summary of the method: as §1
[5] = system: Rattus norvegicus; experiment: Activated partial thromboplastin time at 60 min following intravenous administration in rats at a dose 8 mg/kg; summary of the method: as §1
[6] = system: Rattus norvegicus; experiment: Activated partial thromboplastin time at 5 min following intravenous administration in rats at a dose 8 mg/kg; summary of the method: as §1
[7] = system: Rattus norvegicus; experiment: Activated partial thromboplastin time at 1.5 min following intravenous administration in rats at a dose 8 mg/kg; summary of the method: as §1

SMILES	Ctt2 [1] [µM]	Baseline [2] [%]	Baseline [3] [%]	Baseline [4] [%]	Baseline [5] [%]	Baseline [6] [%]	Baseline [7] [%]
CC[C@H](C)[C@H](NC(=O)C1C2CCC(CC2)N1C(=O)[C@H](CCC(=O)O)NC(=O)C(Cc1ccccc1)NC(=O)[C@H](CC(=O)O)NC(=O)CNC(=O)c1ccc(NC(=N)N)cc1)C(=O)N1CCC[C@H]1C(=O)N[C@@H](CCC(=O)O)C(=O)N[C@@H](CCC(=O)O)C(=O)N[C@H](Cc1ccc(CC(=O)O)cc1)C(=O)N[C@@H](CC(C)C)C(=O)N[C@H](CCC(=O)O)C(=O)O (stereo in doubt)	50						
CC[C@H](C)[C@H](NC(=O)C1C2CCC(CC2)N1C(=O)[C@H](CCC(=O)O)NC(=O)[C@H](Cc1ccccc1)NC(=O)[C@H](CC(=O)O)NC(=O)CNC(=O)c1ccc(NC(=N)N)cc1)C(=O)N1CCC[C@H]1C(=O)N[C@@H](CCC(=O)O)C(=O)N[C@@H](CCC(=O)O)C(=O)N[C@@H](Cc1ccc(CC(=O)O)cc1)C(=O)N[C@@H](CC(C)C)C(=O)N[C@H](CCC(=O)O)C(=O)O (stereo partly drawn)	1	205	141	149	118	188	213
CC[C@H](C)[C@H](NC(=O)C1C2CCC(CC2)N1C(=O)[C@H](CCC(=O)O)NC(=O)[C@H](Cc1ccccc1)NC(=O)[C@H](CC(=O)O)NC(=O)CNC(=O)c1ccc(NC(=N)N)cc1)C(=O)N1CCC[C@H]1C(=O)N[C@@H](CCC(=O)O)C(=O)N[C@@H](CCC(=O)O)C(=O)N[C@@H](Cc1ccc(O)cc1)C(=O)N[C@@H](CC(C)C)C(=O)O (stereo partly drawn) (HELM PEPTIDE1{[N=C(N)Nc1ccc(C(=O)[*:2])cc1].G.D.F.E.[O=C(C1C2CCC(CC2)N1[*:1])[*:2]].I.P.E.E.Y.L}$$$$V2.0)	16.5	123	100	108	98	115	136
CC[C@H](C)[C@H](NC(=O)C1C2CCC(CC2)N1C(=O)[C@H](CCC(=O)O)NC(=O)[C@H](Cc1ccccc1)NC(=O)[C@H](CC(=O)O)NC(=O)CNC(=O)c1ccc(NC(=N)N)cc1)C(=O)N1CCC[C@H]1C(=O)N[C@@H](CCC(=O)O)C(=O)N[C@@H](CCC(=O)O)C(=O)N[C@@H](Cc1ccc(OP(=O)(O)O)cc1)C(=O)N[C@@H](CC(C)C)C(=O)N[C@H](CCC(=O)O)C(=O)O (stereo partly drawn)	0.9	162	110	125	107	147	201
CC[C@H](C)[C@H](NC(=O)C1C2CCC(CC2)N1C(=O)[C@H](CCC(=O)O)NC(=O)[C@H](Cc1ccccc1)NC(=O)[C@H](CC(=O)O)NC(=O)CNC(=O)c1ccc(NC(=N)N)cc1)C(=O)N1CCC[C@H]1C(=O)N[C@@H](CCC(=O)O)C(=O)N[C@@H](CCC(=O)O)C(=O)N[C@@H](Cc1ccc(P(=O)(O)O)cc1)C(=O)N[C@@H](CC(C)C)C(=O)N[C@H](CCC(=O)O)C(=O)O (stereo partly drawn)	2.8	225	181	200	187	217	252
CC[C@H](C)[C@H](NC(=O)C1C2CCC(CC2)N1C(=O)[C@H](CCC(=O)O)NC(=O)[C@H](Cc1ccccc1)NC(=O)[C@H](CC(=O)O)NC(=O)CNC(=O)c1ccc(NC(=N)N)cc1)C(=O)N1CCC[C@H]1C(=O)N[C@@H](CCC(=O)O)C(=O)N[C@@H](CCC(=O)O)C(=O)N[C@@H](Cc1ccc(O)cc1P(=O)(O)O)C(=O)N[C@@H](CC(C)C)C(=O)N[C@H](CCC(=O)O)C(=O)O (stereo partly drawn)	4	244	164	192	163	217	265
CC[C@H](C)[C@H](NC(=O)C1C2CCC(CC2)N1C(=O)[C@H](CCC(=O)O)NC(=O)[C@H](Cc1ccccc1)NC(=O)[C@H](CC(=O)O)NC(=O)CNC(=O)c1ccc(NC(=N)N)cc1)C(=O)N1CCC[C@H]1C(=O)N[C@@H](CCC(=O)O)C(=O)N[C@@H](CCC(=O)O)C(=O)N[C@@H](Cc1ccc(O)cc1)C(=O)N[C@@H](CC(C)C)C(=O)N[C@H](CCC(=O)O)C(=O)O (stereo partly drawn)	4.8	145	111	115	96	133	158
